Results as given in PubChem BioAssay AID624165 (Southern Research Specialized Biocontainment Screening …, 2012).
The source made the active and inactive calls.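 Rule for the calls: active = inhibition of 30% or more at any tested concentration; inactive = the rest.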

system: Plasmodium falciparum M18 aspartyl aminopeptidase (PfM18AAP); experiment: PFM18AAP inhibitors, dose response, selectivity assay for PFM1AAP inhibitor project, biochemical, QFRET, H-Glu-NHMec substrate, set 3 (AID 624165); conditions: Recombinant PfM18AAP, H-Glu-NHMec fluorogenic cleavage; series mostly up to 100 µM
In short: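 Benchmarks: no-enzyme background wells / Test system: purified recombinant PfM18AAP, M18 aspartyl aminopeptidase of Plasmodium falciparum / Quantity: enzyme 5 µg/mL / Schedule: enzyme reaction 90 min at room temperature / Repeats: each compound tested in triplicate / Compound dosing: 10-point twofold dilution series, 100 down to 0.2 µM / Detection: fluorescence, excitation 370 nm, emission 460 nm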

outcome, inactive:
O=C(Nc1ccc2c(c1)OCO2)C1CCN(S(=O)(=O)c2ccc(Br)s2)CC1, O=C(NCc1ccccc1F)C1CCN(S(=O)(=O)c2cc(Br)c(Br)s2)CC1, O=C(NCCc1ccc2c(c1)OCO2)C1CCN(S(=O)(=O)c2ccc(Br)cc2)CC1, O=C(NCc1ccccc1F)C1CCN(S(=O)(=O)c2sccc2Br)CC1, O=C(NCc1ccc2c(c1)OCO2)C1CCN(S(=O)(=O)c2sccc2Br)CC1, O=C(NCc1ccc2c(c1)OCO2)C1CCN(S(=O)(=O)c2ccc(Cl)s2)CC1, O=C(NCc1ccc(F)cc1)C1CCN(S(=O)(=O)c2sccc2Br)CC1, O=C(NCc1ccccc1F)C1CCN(S(=O)(=O)c2ccc(Br)s2)CC1, O=C(NCc1ccc2c(c1)OCO2)C1CCN(S(=O)(=O)c2ccc(Br)cc2)CC1, O=C(NCc1cccc(F)c1)C1CCN(S(=O)(=O)c2ccc(Br)cc2)CC1, O=C(NCCc1ccc2c(c1)OCO2)C1CCN(S(=O)(=O)c2ccc(Br)s2)CC1, O=C(NCc1ccc(F)cc1)C1CCN(S(=O)(=O)c2ccc(Cl)s2)CC1, O=C(NCc1ccccc1F)C1CCN(S(=O)(=O)c2ccc(Cl)s2)CC1, O=C(NCc1cccc(F)c1)C1CCN(S(=O)(=O)c2sccc2Br)CC1, O=C(NCc1ccc2c(c1)OCO2)C1CCN(S(=O)(=O)c2cc(Br)c(Br)s2)CC1, O=C(NCc1cccc(F)c1)C1CCN(S(=O)(=O)c2cc(Br)c(Br)s2)CC1, O=C(NCc1ccc(F)cc1)C1CCN(S(=O)(=O)c2cc(Br)c(Br)s2)CC1, O=C(NCc1ccc2c(c1)OCO2)C1CCN(S(=O)(=O)c2ccc(Br)s2)CC1, O=C(Nc1ccc2c(c1)OCO2)C1CCN(S(=O)(=O)c2sccc2Br)CC1, O=C(Nc1ccc2c(c1)OCO2)C1CCN(S(=O)(=O)c2cc(Br)c(Br)s2)CC1, O=C(NCc1ccc(F)cc1)C1CCN(S(=O)(=O)c2ccc(Br)cc2)CC1, O=C(NCc1cccc(F)c1)C1CCN(S(=O)(=O)c2ccc(Br)s2)CC1, O=C(NCCc1ccc2c(c1)OCO2)C1CCN(S(=O)(=O)c2ccc(Cl)s2)CC1, O=C(Nc1ccc2c(c1)OCO2)C1CCN(S(=O)(=O)c2ccc(Cl)s2)CC1, O=C(NCCc1ccc2c(c1)OCO2)C1CCN(S(=O)(=O)c2cc(Br)c(Br)s2)CC1, O=C(NCCc1ccc2c(c1)OCO2)C1CCN(S(=O)(=O)c2sccc2Br)CC1, O=C(NCc1ccccc1F)C1CCN(S(=O)(=O)c2ccc(Br)cc2)CC1, O=C(Nc1ccc2c(c1)OCO2)C1CCN(S(=O)(=O)c2ccc(Br)cc2)CC1, O=C(NCc1ccc(F)cc1)C1CCN(S(=O)(=O)c2ccc(Br)s2)CC1, O=C(NCc1cccc(F)c1)C1CCN(S(=O)(=O)c2ccc(Cl)s2)CC1
